Data set [1] deals with MCF7. The experiment in a line: Growth inhibition of ER-positive human MCF7 cells after 72 hrs by MTT assay. In kind it is functional. To be noted: MCF7, 72 h. Summed up: (§1)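 MCF-7 (ER-positive) cells in DMEM with 2 mM L-glutamine, penicillin/streptomycin and 10% charcoal-treated FCS, seeded at 2500-5000 cells/well. Drugs added 24 h later in serial dilutions from 10 mM DMSO stocks, then exposed 72 h. MTT (500 µg/mL) for 3 h at 37 °C, formazan dissolved in DMSO, A570 read minus A650. Sextuplicates, three experiments.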

Data set [2] can be described thus: Retardation factor of the compound using c-hexane/AcOEt at ratio of 6:4 as solvent system. In kind it is physicochemical.
In data set [3] the test system is MCF7. As to the kind of experiment: Antiproliferative activity against ER-positive human MCF7 cells assessed as cell viability at 0.1 mM after 72 hrs by MTT assay. Conditions: MCF7, 72 h, read-out: Activity. The data set is classed as functional. In outline:
as §1

Data set [4] can be described thus: Retardation factor of the compound using CH2Cl2 as solvent system. The data set is classed as physicochemical.
Data set [5] is described as follows: Retardation factor of the compound using CH2Cl2/AcOEt at ratio of 95:5 as solvent system. In kind it is physicochemical.
The test system of data set [6] is MCF7. As to the kind of experiment: Cell cycle arrest in human MCF7 cells assessed as accumulation at subG1 phase at 100 uM after 48 hrs by flow cytometry (reference value: 5%). The data set is classed as functional. In outline:
(§2)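 MCF-7 cells at 1.3 x 10^5 cells/mL exposed to 100 µM for 48 or 72 h, with DMSO control. Cells fixed in PBS/ethanol (30/70), then 10^4 cells incubated 30 min in PBS/0.2% Triton X-100/1 mM EDTA with propidium iodide (50 µg/mL) and RNase (0.5 mg/mL). Flow cytometry gave % cells per phase, with sub-G1 counted as apoptotic. Mean of two independent experiments.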

Data set [7] relates to MCF7. The experiment in a line: Cell cycle arrest in human MCF7 cells assessed as accumulation at S phase at 100 uM after 72 hrs by flow cytometry (reference value: 20.5%). The data set is classed as functional. Summed up:
as §2

Data set [8] relates to MCF7. The experiment in a line: Antiproliferative activity against human MCF7 cells assessed as inhibition of cell proliferation. The data set is classed as functional, cell-based.
The next data set has as its system Caco-2. As to the kind of experiment: Antiproliferative activity against human Caco2 cells assessed as inhibition of cell proliferation. In kind it is functional, cell-based.
The test system of the next data set is IGROV-1. As to the kind of experiment: Antiproliferative activity against human IGROV1 cells assessed as inhibition of cell proliferation. The data set is classed as functional, cell-based.
Data set [9] has as its system MCF7. The experiment in a line: Cell cycle arrest in human MCF7 cells assessed as accumulation at subG1 phase at 100 uM after 72 hrs by flow cytometry (reference value: 9.5%). The data set is classed as functional. In outline:
as §2

Data set [10] relates to MCF7. As to the kind of experiment: Cell cycle arrest in human MCF7 cells assessed as accumulation at G2/M phase at 100 uM after 72 hrs by flow cytometry (reference value: 19%). In kind it is functional. Summed up:
as §2

The next data set deals with RPMI-8226. The experiment in a line: Growth inhibition of human RPMI8226 cells after 72 hrs by MTS assay. In kind it is functional. Conditions: RPMI-8226, 72 h. In outline: (§3)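 Myeloma RPMI 8226 and LP-1 cells and prostate PC-3 cells, grown in RPMI 1640 with 2 mM L-glutamine and 10% heat-inactivated FBS, seeded at 2500-5000 cells/well. Drug dilutions added after 24 h. After 72 h, MTS reagent added and A492 read 2 or 3 h later. Run in triplicate, with each experiment done at least twice. GI50 taken relative to vehicle-treated cells.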

The subject of data set [11] is MDA-MB-231. The experiment in a line: Antiproliferative activity against human MDA-MB-231 cells assessed as inhibition of cell proliferation. In kind it is functional, cell-based.
The next data set has as its system PC-3. The experiment in a line: Growth inhibition of human PC3 cells after 72 hrs by MTS assay. In kind it is functional. To be noted: PC-3, 72 h. In outline: as §3
The subject of data set [12] is MDA-MB-231. The experiment in a line: Growth inhibition of ER-negative human MDA-MB-231 cells after 72 hrs by MTT assay. The data set is classed as functional. To be noted: MDA-MB-231, 72 h. Summed up:
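ER-negative MDA-MB-231 cells and tamoxifen- or Faslodex-resistant MCF-7 cells, grown in DMEM with 10% charcoal-treated FCS and seeded at 2500-5000 cells/well. Drug serial dilutions added after 24 h from 10 mM DMSO stocks. After 72 h, MTT at 500 µg/mL for 3 h at 37 °C, then A570 read minus A650.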

In data set [13] the test system is MCF7. The experiment in a line: Cell cycle arrest in human MCF7 cells assessed as accumulation at G0/G1 phase at 100 uM after 48 hrs by flow cytometry (reference value: 87%). The data set is classed as functional. Summed up:
as §2

The subject of data set [14] is MCF7. As to the kind of experiment: Cell cycle arrest in human MCF7 cells assessed as accumulation at G2/M phase at 100 uM after 48 hrs by flow cytometry (reference value: 7%). In kind it is functional. In outline:
as §2

The test system of a further data set is Ishikawa. The experiment in a line: Antiproliferative activity against human Ishikawa cells assessed as inhibition of cell proliferation. In kind it is functional, cell-based.
The test system of data set [15] is MCF7. As to the kind of experiment: Cell cycle arrest in human MCF7 cells assessed as accumulation at G0/G1 phase at 100 uM after 72 hrs by flow cytometry (reference value: 60.5%). The data set is classed as functional. Summed up: as §2
Data set [16] has as its system MCF7. The experiment in a line: Cell cycle arrest in human MCF7 cells assessed as accumulation at S phase at 100 uM after 48 hrs by flow cytometry (reference value: 6%). The data set is classed as functional. Summed up: as §2
The next data set has as its system LP-1. As to the kind of experiment: Growth inhibition of human LP-1 cells after 72 hrs by MTS assay. Conditions: LP-1, 72 h. In kind it is functional. In outline:
as §3

A short description of data set [17]: Retardation factor of the compound using CH2Cl2/MeOH at ratio of 9:1 as solvent system. The data set is classed as physicochemical.
A short description of data set [18]: Retardation factor of the compound using CH2Cl2/AcOEt at ratio of 9:1 as solvent system. In kind it is physicochemical.
In data set [19] the target is Heat shock protein HSP 90-beta (Homo sapiens) (UniProt P08238). The experiment in a line: Inhibition of HSP90 in human MCF7 cells assessed as ER-alpha degradation at 100 uM after 24 hrs by western blot analysis. The data set is classed as cell-based. Summed up:
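MCF-7 cells grown to 50% confluence, exposed to 100 µM for 24 h with or without MG132 (5 µM). Lysed in Tris-HCl pH 7.5/NaCl/EGTA/Triton X-100 buffer with phosphatase and protease inhibitors. 20 µg protein run on SDS-PAGE. ERα probed with D12 monoclonal antibody (1 µg/mL, overnight 4 °C), detected by biotin/avidin-peroxidase. Nonspecific band used as loading control; DMSO as vehicle.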

Data set [20] is described as follows: Retardation factor of the compound using Et2O as solvent system. The data set is classed as physicochemical.

pIC50: −log10 of the molar value. Activity calls are given as the source filed them. The calls are words filed in the database; no cut-off is given here.

Chain of Heat shock protein HSP 90-beta (Homo sapiens) (P08238 whole entry): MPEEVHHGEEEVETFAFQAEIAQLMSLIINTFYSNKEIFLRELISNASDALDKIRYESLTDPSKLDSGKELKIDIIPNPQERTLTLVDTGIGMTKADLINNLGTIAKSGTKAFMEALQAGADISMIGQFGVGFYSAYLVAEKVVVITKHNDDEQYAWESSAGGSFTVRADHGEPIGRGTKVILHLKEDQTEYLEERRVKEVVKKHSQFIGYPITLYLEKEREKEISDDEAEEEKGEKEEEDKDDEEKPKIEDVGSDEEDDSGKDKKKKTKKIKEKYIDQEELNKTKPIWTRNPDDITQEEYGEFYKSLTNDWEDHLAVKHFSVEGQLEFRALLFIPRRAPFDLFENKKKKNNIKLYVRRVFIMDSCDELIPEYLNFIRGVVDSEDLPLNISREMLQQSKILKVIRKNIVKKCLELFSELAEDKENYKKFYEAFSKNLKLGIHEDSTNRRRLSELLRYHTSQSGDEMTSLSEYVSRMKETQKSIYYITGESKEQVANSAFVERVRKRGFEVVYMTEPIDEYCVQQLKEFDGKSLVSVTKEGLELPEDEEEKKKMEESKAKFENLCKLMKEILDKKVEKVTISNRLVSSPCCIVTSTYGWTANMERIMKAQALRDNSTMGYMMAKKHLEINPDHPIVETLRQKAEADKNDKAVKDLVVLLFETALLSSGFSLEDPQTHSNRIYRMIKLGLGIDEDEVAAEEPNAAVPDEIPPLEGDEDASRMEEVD

Take `CO[C@@H]1[C@@H](OC(N)=O)[C@@H](O)[C@H](Oc2ccc3c(O)c(NC(=O)c4ccc(O)c(CC=C(C)C)c4)c(=O)oc3c2C)OC1(C)C` [NOVOBIOCIN]: the concentration for 50% growth inhibition (GI50) in the data set with MCF7 [1] is 260 µM.

`Cc1c(O)ccc2c(OS(C)(=O)=O)c(NC(=O)c3ccc4c(c3)CCC(C)(C)O4)c(=O)oc12`: the Rf in [2] is recorded as 0.14. In addition, in the data set with MCF7 [3], the viability at 100 µM was 61%.

Turning to `COc1ccc(-c2cc3c(OS(=O)(=O)c4ccc(C)cc4)c(NC(=O)c4ccc5c(c4)CCC(C)(C)O5)c(=O)oc3c(C)c2OC)cc1`, the Rf in data set [4] was 0.27. Further, the viability at 100 µM in the data set on MCF7 [3] was found to be 89%.

With `COc1cc(C#Cc2cc3c(OS(=O)(=O)c4ccc(C)cc4)c(NC(=O)c4ccc5c(c4)CCC(C)(C)O5)c(=O)oc3c(C)c2OC)cc(OC)c1OC`, in data set [5], the Rf was 0.48. Also, the viability at 100 µM in the data set with MCF7 [3] is 92%.

Consider `COc1ccc(C(=O)Nc2cc3cc(Br)ccc3n(C)c2=O)cc1`, for which the GI50 is 7 µM in the data set on MCF7 [1]; 5 µM in the data set with RPMI-8226; 10 µM in the data set on PC-3; 2000 nM with MDA-MB-231 [12]; 6.2 µM in the data set on LP-1. Also, the Activity in the data set with MCF7 [6] was 29.5%; with MCF7 [7], 18.09%; in the data set with MCF7 [9] it was 47%; in the data set on MCF7 [10] it was 41.5%; in the data set on MCF7 [13] it was 34.81%; in the data set on MCF7 [14], 48%. Also, the Activity in the data set with MCF7 [15] came to 40.43%; with MCF7 [16] it was 17.14%. The pIC50 was 5.15 in the data set on MCF7 [8]; 5.10 in the data set on Caco-2; 5.30 in the data set with IGROV-1; 5.70 with MDA-MB-231 [11]; 5.70 in the data set with Ishikawa. Moreover, in the data set on MCF7 [3], the viability at 100 µM was found to be 10%.

For `COc1c(C#CCN(C)C)cc2c(OS(=O)(=O)c3ccc(C)cc3)c(NC(=O)c3ccc4c(c3)CCC(C)(C)O4)c(=O)oc2c1C`, the Rf in data set [17] turned out to be 0.22. The viability at 100 µM with MCF7 [3] was determined as 96%.

As to `Cc1ccc(S(=O)(=O)Oc2c(NC(=O)c3ccc4c(c3)CCC(C)(C)O4)c(=O)oc3c(C)c(O)c(Br)cc23)cc1`, the Rf in [2] is 0.39. The viability at 100 µM with MCF7 [3] was found to be 65%.

For the compound `Cc1c(O)ccc2c(OS(=O)(=O)c3cccs3)c(NC(=O)c3ccc4c(c3)CCC(C)(C)O4)c(=O)oc12`, the Rf in data set [18] is on record as 0.23. The viability at 100 µM with MCF7 [3] is 62%.

Turning to `Cc1c(O)ccc2c(OS(=O)(=O)c3ccc4ccccc4c3)c(NC(=O)c3ccc4c(c3)CCC(C)(C)O4)c(=O)oc12`, it took 67 µM to inhibit growth in the data set with MCF7 [1] by half (GI50). In the data set with MCF7 [3], the viability at 100 µM was found to be 33%. Also, in [19], the “ER-alpha degradation (active/inactive)” value was “Active”. The compound also displayed a Rf in data set [20] of 0.3.
